Measurements: PubChem BioAssay
Results filed as inconclusive are left out.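 How the source made its calls, unless noted: active means inhibition over a set limit, the all-compound mean plus 3 SD, in both replicate runs; inconclusive means over that limit in just one replicate run; inactive means at or under that limit in both runs.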

Experiments:
[1] = S. cerevisiae growth inhibition in permissive medium (OD615), pilot counter-assay for S. cerevisiae lifespan shortening project, permissive growth control (AID 705;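 active means growth inhibition above 25% in both replicates, a cutoff set 3 SD above the mean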); settings: OD615, 24 h, at 10 µM, stronger effect = higher value
In short: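 Material: engineered DeaD yeast; compound dosing: one dose 10 µM, DMSO 0.25% final; measure: yeast growth inhibition indicated by reduced 24 h OD615; detection: OD615 turbidity read; incubation: cells pre-grown 4 h, then 24 h compound exposure, 30 °C humidified; medium: permissive synthetic complete medium with raffinose and galactose carbon sources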

[2] = S. cerevisiae growth inhibition in restrictive medium, OD615, pilot screen, restrictive growth control, yeast lifespan reduction project (AID 706;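 active means growth inhibition above a set limit, 3 SD over mean compound inhibition, in both replicates, cut at about 43% in these data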;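 further: modified DeaD lifespan yeast strain shifted to restrictive glucose medium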); settings: OD615, 48 h, at 10 µM, stronger effect = higher value
In short: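 material = engineered S. cerevisiae DeaD strain | medium = glucose-based CSMM-D restrictive medium | times = 4 h pre-incubation, 48 h exposure at 30 °C | technique = OD615 absorbance reading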

[3] = doxorubicin toxicity protection in MRP-1 cells – H69AR cells, CellTiter-Glo, duplicate, MRP-1 activator project, pilot screen (AID 807;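 active means viability increase at or above a cutoff of the median across tested compounds plus 3 SD, cut at about 8.5% in these data, passing the limit was not always enough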;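 further: compound pretreatment 18-22 h then 72 h combined with doxorubicin; 0% = doxorubicin alone and 100% = vehicle without doxorubicin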); settings: H69AR viability with doxorubicin, CellTiter-Glo luminescence; at 10 µM; stronger effect = higher value
[4] = viability of HCT116 without oncogenic beta-catenin – human colon tumor cells, pilot screen (AID 823;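 active means cell viability at or below a set limit in both duplicate runs, the limit being the all-compound median minus 4 SD, cut at about 23% in these data, passing the limit was not always enough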;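 further: 0% = wells killed by 20 µM Hyamine and 100% = untreated DMSO cell wells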); settings: HCT116 beta-catenin knockout viability, CellTiter-Glo, 60 h; at 10 µM; stronger effect = lower value
[5] = viability of PTEN-null HCT116 cells – cell-based, HCT116 clonal line, CellTiter-Glo, pilot screen (AID 824;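 active means viability at or below 27.92% in each of two runs, the all-compound median minus 4 SD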;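 further: 0% = 20 µM Hyamine control and 100% = vehicle cell control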); settings: HCT116 PTEN-deleted viability, 60 h, at 10 µM, stronger effect = lower value
[6] = RAM pathway blockade in budding yeast – dse1pr::URA3 reporter, 5-FOA selection, pilot screen (AID 869);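 further: 0% = DMSO wells with no growth and 100% = 10 µM 1-NA-PP1 with full growth; RAM network block rescues cells from 5-FOA so hits raise OD615 growth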; settings: S. cerevisiae dse1pr::URA3 5-FOA growth, OD615, 2 d; at 10 µM; stronger effect = higher value; strain carries analog-sensitive mutant Cbk1 kinase
[7] = RAM signaling pathway blockade in yeast – S. cerevisiae, Pdr1DBD-CYC8 efflux-inhibited sensitized strain, primary screen (AID 1298;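 active means RAM network inhibition above 8.4% in each of two replicates, 3 SD over the compound average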;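 further: 0% = DMSO untreated cells without growth and 100% = 10 µM 1-NA-PP1 full growth; higher means more yeast growth rescued from 5-FOA killing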); settings: S. cerevisiae cbk1-as DSE1-URA3 strain, 5-FOA growth OD615, 2 d; at 50 µM; stronger effect = higher value

CCOC(=O)CSc1nnc(Cc2cc(=O)[nH]c(=O)[nH]2)n1-c1ccc(Cl)cc1
inactive: growth inhibition [1] -16.1% | growth inhibition [2] -1.39% | viability increase [3] 1.33% | viability [4] 101% | viability [5] 100% | inhibition [6] 2.48% | RAM network inhibition [7] 4.03%

CCCS(=O)(=O)NCCc1cc2ccc(OC)cc2[nH]c1=O
inactive: growth inhibition [1] -13.2% | growth inhibition [2] -5.31% | viability increase [3] -2.79% | viability [4] 97.4% | viability [5] 90.1% | inhibition [6] 2.56% | RAM network inhibition [7] 2.19%

COc1ccc(-c2cn3c(C)c(C(=O)N4CCCc5ccccc54)sc3n2)cc1
inactive: growth inhibition [1] 0.505% | growth inhibition [2] 24.2% | viability increase [3] -3.31% | viability [4] 64.9% | viability [5] 65.6% | inhibition [6] 0.565% | RAM network inhibition [7] 3.08%

COc1cccc(C(c2sc3ncnn3c2O)N2CCc3ccccc3C2)c1 (stereo unspecified)
inactive: growth inhibition [1] -0.12% | growth inhibition [2] 2.29% | viability increase [3] 2.58% | viability [4] 104% | viability [5] 93.2% | inhibition [6] 1.8% | RAM network inhibition [7] 11.3%

Cn1c(=O)oc2cc(S(=O)(=O)N3CCC(N4CCCCC4)CC3)ccc21
inactive: growth inhibition [1] -15.8% | growth inhibition [2] -13.1% | viability increase [3] -1.67% | viability [4] 98.7% | viability [5] 93% | inhibition [6] -0.02% | RAM network inhibition [7] 1.06%

CC(=O)N(CCCN(C)C)CCC(C)CCC=C(C)C (stereo unspecified)
inactive: growth inhibition [1] -7.18% | growth inhibition [2] -5.88% | viability increase [3] -2.93% | viability [4] 94.1% | viability [5] 92.7% | inhibition [6] 0.41% | RAM network inhibition [7] 3.84%

CC(=O)Cc1nsc(NC(=O)C2Cc3ccccc3C(=O)O2)n1 (stereo unspecified)
inactive: growth inhibition [1] -15.5% | growth inhibition [2] -1.69% | viability increase [3] -1.57% | viability [4] 102% | viability [5] 100% | inhibition [6] 0.45% | RAM network inhibition [7] 6.74%

CC(C)N(Cc1nc(-c2ccccc2)no1)C(=O)Cc1ccccc1
inactive: growth inhibition [1] -14.4% | growth inhibition [2] -16.3% | viability increase [3] -2.2% | viability [4] 87.1% | viability [5] 79.3% | inhibition [6] -0.4% | RAM network inhibition [7] 2.86%

COc1ccc(C(C)(C)C)cc1NC(=O)COC(=O)c1cnc(C)cn1
inactive: growth inhibition [1] -4.5% | growth inhibition [2] -5.05% | viability increase [3] -2.09% | viability [4] 97.3% | viability [5] 94.3% | inhibition [6] 0.395% | RAM network inhibition [7] 4.9%

CCOCCCNC(=O)C(NC(=O)c1ccc2c(c1)OCO2)c1ccc(OC)cc1 (stereo unspecified)
inactive: growth inhibition [1] -12.5% | growth inhibition [2] -24.3% | viability increase [3] -2% | viability [4] 101% | viability [5] 96.3% | inhibition [6] 1.6% | RAM network inhibition [7] 3.11%

CCn1c(/C=N/n2cnnc2)nc2ccccc21
inactive: growth inhibition [1] -6.04% | growth inhibition [2] -5.67% | viability increase [3] -0.75% | viability [4] 96.8% | viability [5] 92.8% | inhibition [6] 1.56% | RAM network inhibition [7] -0.99%

Cc1ccc(S(=O)(=O)N2C3C=CC(C3)C2C(=O)O)cc1 (stereo unspecified)
inactive: growth inhibition [1] 3.23% | growth inhibition [2] -3.31% | viability increase [3] -0.3% | viability [4] 94.3% | viability [5] 99.9% | inhibition [6] 0.08% | RAM network inhibition [7] 1.2%

CCOC(=O)N1CCC(Nc2c(OCC)c(=O)c2=O)CC1
inactive: growth inhibition [1] -10.2% | growth inhibition [2] 10.1% | viability increase [3] -0.57% | viability [4] 102% | viability [5] 96.4% | inhibition [6] 1.31% | RAM network inhibition [7] 5.22%

COc1ccc(Cl)cc1NC(=O)CSc1nnc(Cn2c(=O)sc3ccccc32)n1C
inactive: growth inhibition [1] -8.82% | growth inhibition [2] -14.1% | viability increase [3] -2.64% | viability [4] 96.6% | viability [5] 95.6% | inhibition [6] 4.87% | RAM network inhibition [7] 7.45%

CCCc1cc(C(=O)NCC(C)C)no1
inactive: growth inhibition [1] -3.57% | growth inhibition [2] 13.8% | viability increase [3] 0.64% | viability [4] 109% | viability [5] 101% | inhibition [6] 1.85% | RAM network inhibition [7] 1.2%

CC1CC(C)CN(C(=O)CSc2nnc(-c3ccc(F)cc3)o2)C1 (stereo unspecified)
inactive: growth inhibition [1] -2.08% | growth inhibition [2] 5.43% | viability increase [3] -0.28% | viability [4] 94.5% | viability [5] 99.8% | inhibition [6] 0.645% | RAM network inhibition [7] 2.78%

Cc1cc(NC(=O)C2CC(c3ccc(F)cc3)=NO2)n(-c2ccccc2)n1 (stereo unspecified)
inactive: growth inhibition [1] -12.7% | growth inhibition [2] 2.08% | viability increase [3] 0.96% | viability [4] 97.1% | viability [5] 95.7% | inhibition [6] 1.16% | RAM network inhibition [7] -1.56%

CC(c1ccccc1)N1CNc2c(c(=O)n(C)c(=O)n2C)C1 (stereo unspecified)
inactive: growth inhibition [1] -8.04% | growth inhibition [2] 2.52% | viability increase [3] -1.82% | viability [4] 94.3% | viability [5] 92.2% | inhibition [6] 0.02% | RAM network inhibition [7] 0.77%
